# Screening results deposited in PubChem BioAssay by The Scripps Research Institute Molecular Screening Center.
# Compounds with a hit are over-represented: about 1.8% of the library has one in this group of screens.
# MBD2 DNA inh – blocks human MBD2 binding to methylated DNA; 370,000 tested, 0.31% active; TR-FRET, MBD2 binding to methylated oligonucleotide; inhibition, % at 4.4 µM; AID 686964; in the data active = inhibition above about 13%
# TDP2 inh – TDP2 (human) inhibition, absorbance primary screen | recombinant TDP2, T5PNP hydrolysis, p-nitrophenol absorbance 415 nm | O95551 | inhibition, % at 12.8 µM | AID 720702 | 370,000 tested, 0.34% active;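 active = inhibition above the mean of all tested compounds plus 3 SD, set per campaign, cut at about 25% in these data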;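 note: 0% = DMSO with enzyme and 100% = buffer with substrate but no TDP2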
# Target sequence (O95551 whole entry, looked up): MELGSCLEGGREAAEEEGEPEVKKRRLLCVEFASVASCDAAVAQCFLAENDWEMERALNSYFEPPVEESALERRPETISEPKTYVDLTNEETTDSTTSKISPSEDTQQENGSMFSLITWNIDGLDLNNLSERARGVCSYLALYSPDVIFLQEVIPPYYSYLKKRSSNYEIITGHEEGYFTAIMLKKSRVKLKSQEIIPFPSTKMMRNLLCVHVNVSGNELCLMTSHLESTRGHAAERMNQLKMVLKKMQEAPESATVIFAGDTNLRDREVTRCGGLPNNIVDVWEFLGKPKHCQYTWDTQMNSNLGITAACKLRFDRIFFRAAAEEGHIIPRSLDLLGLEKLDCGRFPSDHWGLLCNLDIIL
#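 System – recombinant human TDP2 · Quantity – TDP2 enzyme at 120 nM final · Doses – single concentration, 12.8 µM nominal, with 1% DMSO · Incubation – 2 h at 37 °C · Measured by – epi absorbance of p-nitrophenol freed from T5PNP by hydrolysis · Read-out – % inhibition relative to enzyme-containing and enzyme-free wells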
# core dimer inh – blocks dimerization of HCV core protein | TR-FRET GST/Flag-core106 dimerization, 1536-well | inhibition, % at 5 µM | 300,000 tested, 0.33% active | AID 1899;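 active = inhibition above the mean of all tested compounds plus 3 SD, set per screening campaign, cut at about 45% in these data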
#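 Assay system – GST-tagged and Flag-tagged HCV core protein residues 1-106 · Quantity – core106 proteins, GST 13.5 nM and Flag 17 nM · Benchmarks – unlabelled core106 and no-GST-core106 wells · Read-out basis – percent inhibition of core106 dimerization signal · Detection – time-resolved FRET, ex 340 nm, em 617 and 671 nm · Schedule – 4 h at 22.5 °C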
# LEDGF integ inh – blocks HIV-1 LEDGF/p75-dependent DNA integration. AID 743269. inhibition, % at 3.7 µM. TR-FRET IN-LEDGF/p75 DNA integration, Eu/Cy5. 370,000 tested, 0.64% active;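 active = inhibition above the screen-wide mean plus 3 SD, cut at about 13% in these data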;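 note: signal is the Cy5 over europium emission ratio at 671 and 618 nm; 0% = plate median of compound wells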
# UHRF1 MBD2 ctr – blocks human UHRF1 binding to methylated DNA | inhibition, % at 4.4 µM | AID 687016 | Q96T88 | 370,000 tested, 0.75% active | UHRF1 binding to methylated oligo, TR-FRET; in the data active = inhibition above about 21%;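 note: UHRF1 SRA domain binding a hemimethylated CpG hairpin DNA probe; 0% = median of test compound wells and 100% = reference inhibitor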
# IN multimer up – counter-screen for LEDGF/p75 integration inhibitors: HIV-1 integrase multimerization activators; shares compounds with LEDGF integ inh; TR-FRET HIV-1 integrase multimerization, biochemical; activation, % at 7.7 µM; 2,000 tested, 17% active; AID 1053131; in the data active = activation above about 8.9%
# TRFRET interf – optically interferes with TR-FRET readout in LEDGF counter-screen; 2,000 tested, under 10 active; shares compounds with LEDGF integ inh; TR-FRET optical interference counterscreen, HIV-1 IN multimerization; inhibition, % at 7.7 µM;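 active = inhibition above the mean over all tested compounds plus 3 SD, which no compound reached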;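 note: 0% = integrase with antibodies and DMSO and 100% = antibodies without integrase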
# LEDGF integ conf – LEDGF/p75-dependent HIV-1 integration inhibition, confirmation. inhibition, % at 3.7 µM. 2,000 tested, 36% active. shares compounds with LEDGF integ inh. TR-FRET LEDGF/p75-dependent HIV-1 integration, biochemical; in the data active = inhibition above about 14%
# The depositor's hits bear a star; . = no result given.
SMILES,MBD2 DNA inh,TDP2 inh,core dimer inh,LEDGF integ inh,UHRF1 MBD2 ctr,IN multimer up,TRFRET interf,LEDGF integ conf
O=C(CCl)Nc1nc(-c2ccco2)c(-c2ccco2)s1,-1,5,9,25*,2,23*,-115,68*
CCCc1nc2ccc(C)cn2c1Cc1ccc(C)cc1,11,-1,.,14*,21*,1,-4,-11
NCCN1CCN(S(=O)(=O)c2ccc3c(c2)CCN3C(=O)C2CCC2)CC1,2,6,.,0,-3,.,.,.
Cc1ccc(S(=O)(=O)/N=C(/Nc2cccc(O)c2)c2ccccc2)cc1,1,0,1,37*,-2,2,-10,2
O=c1cc(-c2ccccc2)oc2cc(O)c(O)c(O)c12,8,7,.,30*,12,5,-27,26*
Cc1ccc(Cn2cc(SCC(=O)Nc3nccs3)c3ccccc32)cc1,1,2,-57,-4,3,.,.,.
COc1ccc(C2C(C#N)=C(N)Oc3cc(N)ccc32)cc1 (configuration not stated),4,4,.,18*,-3,-1,5,-5
Cc1ccc2[nH]c(O)c(N=Nc3ccccc3[N+](=O)[O-])c2c1,4,5,.,-2,0,.,.,.
CNc1ccc(Br)cc(C(=O)/C=C/c2cccc(OC)c2OC)c1=O,-6,2,0,16*,1,2,-11,27*
C=CCc1c(C)nc(-c2ccccc2)nc1N/N=C/c1ccccc1,2,-4,-2,53*,-4,-1,5,25*
Clc1cccc(C2CCN(Cc3nc(CC4CC4)no3)C2)c1 (configuration not stated),0,-2,0,35*,0,0,2,0
Oc1cc(O)c2c(c1)O[C@H](c1ccc(O)c(O)c1)[C@@H](O)C2,1,0,10,8,2,.,.,.
CC(=O)N1CCN(c2ccc(NCc3cccs3)cc2)CC1,1,16,-7,22*,0,3,-17,-3
Cc1cccc(N2C(=O)CS/C2=N\NC(=O)c2ccc(Br)cc2)c1C,3,0,0,16*,3,-2,8,-1
CC(=O)OC[C@]12CC[C@H]3[C@@](C)(CC[C@H]4C(C)(C)CCC[C@]34C)[C@@H]1CC(C1=CC(=O)OC1O)O2 (some centres not stated),5,0,.,20*,4,-3,13,63*
COc1ccc(C2Nc3ccccc3C(=O)N2Cc2ccc(C)o2)cc1COc1c(C)cccc1C (configuration not stated),7,-4,.,-4,2,.,.,.
CCN(CC)C(=O)[C@H]1C[C@H](CC(=O)NCc2ccco2)C(=O)N2CCc3c([nH]c4cc(-c5ccco5)ccc34)[C@]12C,-3,-4,.,17*,-1,0,-1,-2
C#CCOCCOCCOCCNc1nc(N2CCN(C(=O)[C@H](CCC(=O)O)n3cc([C@@H](N)CCCCN)nn3)CC2)nc(N2CCN(C(=O)[C@H](CCC(=O)O)n3cc([C@@H](N)CCCCN)nn3)CC2)n1,-1,-11,.,1,2,.,.,.
COCCCN1C(=O)[C@H](CC(=O)NCC2CCCCC2)[C@]2(C(=O)OC)CCCCC=C12,1,7,.,-2,3,.,.,.
CCN(CC)c1ccc(N=Cc2cc(Br)ccc2O)cc1,-7,-3,3,24*,-4,6,-23,7
Nc1cc(=O)[nH]c(SCC(=O)NC2CCCCCCC2)n1,8,-9,.,70*,4,-5,23,14*
Oc1cc(CNC2CCCCC2)c(O)cc1CNC1CCCCC1,-8,2,.,14*,-7,3,-12,24*
